The values below come from ChEMBL document CHEMBL3351725, “Design, synthesis and biological evaluation of (E)-3-(3,4-dihydroxyphenyl)acrylylpiperazine derivatives as a new class of tubulin polymerization inhibitors” (Bioorg Med Chem, 2014).

Usually IC50 stands for the concentration needed to halve the response being measured.

For assay [1], the system named is MCF7. Briefly: Antiproliferative activity against human MCF7 cells after 48 hrs by MTT assay. The assay is classed as functional, cell-based. As to conditions: MCF7, 48 h. The gist of the method:
(§1)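 Cells diluted to 2 × 10⁴ cells/mL in complete medium, seeded in 96-well plates and incubated 24 h at 37 °C, 5% CO₂ before compound addition at preset concentrations; colchicine and CA-4 as positive references. After 48 h exposure, MTT added; 4 h later 10% SDS-5% isobutyl alcohol-0.01 M HCl extraction solution added, overnight at 37 °C, absorbance read at 570 nm.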
Background: Tetrazolium dyes change colour on reduction, which living cells bring about.

In the next assay the test system is A549. Briefly: Antiproliferative activity against human A549 cells after 48 hrs by MTT assay. The class given is functional, cell-based. The settings on record: A549, 48 h. The procedure, abridged:
as §1

Assay [2] can be described thus: Antiproliferative activity against mouse B16F10 cells after 48 hrs by MTT assay. The class given is functional, cell-based. As to conditions: B16-F10, 48 h. The gist of the method:
as §1

A further assay addresses Tubulin (Bos taurus, UniProt Q6B856+Q862L2+Q862F3). Nature of the assay: Inhibition of bovine brain tubulin polymerization after 20 mins by turbidimetric method.
Assay [3] deals with MCF7. Nature of the assay: Cell cycle arrest in human MCF7 cells assessed as accumulation at G0/G1 phase at 1 ug/ml after 24 hrs by flow cytometry (reference value: 62.34 %). The assay is classed as functional. For orientation: Flow cytometry measures light scatter and fluorescence of single cells or particles in a stream.
Assay [4] relates to MCF7. Briefly: Cell cycle arrest in human MCF7 cells assessed as accumulation at S phase at 1 ug/ml after 24 hrs by flow cytometry (reference value: 13.05 %). The class given is functional.
Assay [5] has as its system MCF7. Nature of the assay: Cell cycle arrest in human MCF7 cells assessed as accumulation at G2/M phase at 1 ug/ml after 24 hrs by flow cytometry (reference value: 24.61 %). The class given is functional.
Assay [6] concerns MCF7. Briefly: Cell cycle arrest in human MCF7 cells after 24 hrs by flow cytometry. The assay is classed as functional, cell-based.
Assay [7] concerns MCF7. Briefly: Cell cycle arrest in human MCF7 cells assessed as accumulation at G0/G1 phase at 2 ug/ml after 24 hrs by flow cytometry (reference value: 62.34 %). The assay is classed as functional.
The test system of assay [8] is MCF7. Briefly: Cell cycle arrest in human MCF7 cells assessed as accumulation at S phase at 2 ug/ml after 24 hrs by flow cytometry (reference value: 13.05 %). The class given is functional.
The test system of assay [9] is MCF7. Briefly: Cell cycle arrest in human MCF7 cells assessed as accumulation at G2/M phase at 2 ug/ml after 24 hrs by flow cytometry (reference value: 24.61 %). The class given is functional.

SMILES strings stand for the structures. Values after ≈ are worked out from the molar mass of the structure shown.

For the compound `O=C(/C=C/c1ccc(O)c(O)c1)N1CCN(c2ccccc2F)CC1`, the 50% inhibitory concentration (IC50) in the assay on MCF7 [1] stood at 1.38 µg/mL (≈ 4.03 µM); with A549, 1.43 µg/mL (≈ 4.18 µM); in [2] it was 2.43 µg/mL (≈ 7.1 µM); against Tubulin, 7.78 µM.
Consider `COc1ccc(N2CCN(C(=O)/C=C/c3ccc(O)c(O)c3)CC2)cc1`, for which the 50% inhibitory concentration (IC50) in the assay with MCF7 [1] was 0.52 µg/mL (≈ 1.47 µM); in the assay with A549 it was 0.93 µg/mL (≈ 2.62 µM); in assay [2] it was 1.21 µg/mL (≈ 3.41 µM); on Tubulin it was 1.86 µM.
For `O=C(/C=C/c1ccc(O)c(O)c1)N1CCN(c2ccc(Cl)c(Cl)c2)CC1` the same measures were 1.28 µg/mL (≈ 3.25 µM), 1.74 µg/mL (≈ 4.42 µM), 1.66 µg/mL (≈ 4.22 µM) and 4.93 µM.
In the case of `COc1cc2c(c(OC)c1OC)-c1ccc(OC)c(=O)cc1[C@@H](NC(C)=O)CC2` [COLCHICINE], the half-maximal inhibitory concentration (IC50) with MCF7 [1] stood at 0.39 µg/mL (≈ 0.976 µM); with A549, 0.58 µg/mL (≈ 1.45 µM); in assay [2], 0.48 µg/mL (≈ 1.2 µM). Also, the Activity in the assay on MCF7 [3] is given as 4.6%; in the assay on MCF7 [4] it was 11.78%; in the assay on MCF7 [5], 83.62%.
`O=C(/C=C/c1ccc(O)c(O)c1)N1CCN(c2ccccc2)CC1`: the 50% inhibitory concentration (IC50) in the assay on MCF7 [1] turned out to be 1.03 µg/mL (≈ 3.18 µM); with A549, 1.32 µg/mL (≈ 4.07 µM); in assay [2] it was 1.78 µg/mL (≈ 5.49 µM); at Tubulin, 3.14 µM.
Turning to `COc1ccc(/C=C\c2cc(OC)c(OC)c(OC)c2)cc1O` [COMBRETASTATIN A4], the half-inhibitory concentration (IC50) in the assay on MCF7 [1] is 0.21 µg/mL (≈ 0.664 µM); in the assay with A549, 0.46 µg/mL (≈ 1.45 µM); in assay [2] it was 0.42 µg/mL (≈ 1.33 µM).
For `O=C(/C=C/c1ccc(O)c(O)c1)N1CCN(c2ccccn2)CC1`, the IC50 turned out to be 1.82 µg/mL (≈ 5.59 µM) with MCF7 [1], 2.32 µg/mL (≈ 7.13 µM) in the assay on A549, 3.01 µg/mL (≈ 9.25 µM) in assay [2] and 11.61 µM on Tubulin.
For `O=C(/C=C/c1ccc(O)c(O)c1)N1CCN(C(c2ccc(F)cc2)c2ccc(F)cc2)CC1` the same measures were 0.43 µg/mL (≈ 0.955 µM), 0.73 µg/mL (≈ 1.62 µM), 0.52 µg/mL (≈ 1.15 µM) and 1.44 µM.
For `O=C(/C=C/c1ccc(O)c(O)c1)N1CCN(c2ccc([N+](=O)[O-])cc2)CC1`, in that order: 1.14 µg/mL (≈ 3.09 µM), 1.56 µg/mL (≈ 4.22 µM), 1.79 µg/mL (≈ 4.85 µM) and 4.86 µM.
Consider `O=C(/C=C/c1ccc(O)c(O)c1)N1CCN(c2ccc(F)cc2)CC1`, for which the IC50 in the assay with MCF7 [1] was determined as 1.44 µg/mL (≈ 4.21 µM); with A549, 1.25 µg/mL (≈ 3.65 µM); in assay [2], 1.68 µg/mL (≈ 4.91 µM); at Tubulin, 7.39 µM.
For `COc1cccc(N2CCN(C(=O)/C=C/c3ccc(O)c(O)c3)CC2)c1`, in that order: 0.92 µg/mL (≈ 2.6 µM), 1.27 µg/mL (≈ 3.58 µM), 1.46 µg/mL (≈ 4.12 µM) and 3.08 µM.
For `O=C(/C=C/c1ccc(O)c(O)c1)N1CCN(C(c2ccccc2)c2ccc(Cl)cc2)CC1` (configuration not stated) the same measures were 0.48 µg/mL (≈ 1.07 µM), 0.8 µg/mL (≈ 1.78 µM), 0.68 µg/mL (≈ 1.51 µM) and 1.56 µM.
Take `O=C(/C=C/c1ccc(O)c(O)c1)N1CCN(c2cccc(C(F)(F)F)c2)CC1`: the half-inhibitory concentration (IC50) in the assay with MCF7 [1] amounted to 1.24 µg/mL (≈ 3.16 µM); in the assay on A549 it was 1.74 µg/mL (≈ 4.43 µM); in [2], 2.01 µg/mL (≈ 5.12 µM); at Tubulin it was 5.89 µM.
For the compound `Cc1ccc(N2CCN(C(=O)/C=C/c3ccc(O)c(O)c3)CC2)c(C)c1`, the half-inhibitory concentration (IC50) in the assay on MCF7 [1] amounted to 0.78 µg/mL (≈ 2.21 µM); with A549, 1.02 µg/mL (≈ 2.89 µM); in assay [2] it was 1.43 µg/mL (≈ 4.06 µM); on Tubulin, 2.98 µM.
As for `O=C(/C=C/c1ccc(O)c(O)c1)N1CCN(Cc2ccccc2)CC1`, the IC50 was 1.48 µg/mL (≈ 4.37 µM) with MCF7 [1], 2.98 µg/mL (≈ 8.81 µM) in the assay on A549, 3.12 µg/mL (≈ 9.22 µM) in assay [2] and 9.28 µM against Tubulin.
For `COc1ccccc1N1CCN(C(=O)/C=C/c2ccc(O)c(O)c2)CC1`, in that order: 0.54 µg/mL (≈ 1.52 µM), 0.98 µg/mL (≈ 2.77 µM), 1.23 µg/mL (≈ 3.47 µM) and 1.72 µM.
With `CCN1CCN(C(=O)/C=C/c2ccc(O)c(O)c2)CC1`, the half-inhibitory concentration (IC50) with MCF7 [1] was 2.06 µg/mL (≈ 7.45 µM); in the assay on A549, 6.54 µg/mL (≈ 23.7 µM); in [2] it was 6.44 µg/mL (≈ 23.3 µM); against Tubulin, 12.78 µM.
With `O=C(/C=C/c1ccc(O)c(O)c1)N1CCN(C(c2ccccc2)c2ccccc2)CC1`, the IC50 with MCF7 [1] came to 0.32 µg/mL (≈ 0.772 µM); in the assay on A549 it was 0.54 µg/mL (≈ 1.3 µM); in assay [2], 0.44 µg/mL (≈ 1.06 µM); on Tubulin, 0.92 µM. For the same compound, the Activity entry was “Dose-dependent effect” with MCF7 [6]; 18.33% with MCF7 [3]; 18.18% with MCF7 [4]; 63.39% in the assay with MCF7 [5]; 2.63% with MCF7 [7]; 13.01% in the assay with MCF7 [8]. Besides, the Activity in the assay on MCF7 [9] was 84.36%.
In the case of `O=C(/C=C/c1ccc(O)c(O)c1)N1CCN(c2cccc(Cl)c2Cl)CC1`, the IC50 in the assay with MCF7 [1] amounted to 1.12 µg/mL (≈ 2.85 µM); in the assay with A549, 1.68 µg/mL (≈ 4.27 µM); in [2], 2.01 µg/mL (≈ 5.11 µM); against Tubulin, 4.42 µM.
Consider `O=C(/C=C/c1ccc(O)c(O)c1)N1CCN(c2ccccc2Cl)CC1`, for which the IC50 with MCF7 [1] amounted to 1.36 µg/mL (≈ 3.79 µM); in the assay with A549 it was 1.44 µg/mL (≈ 4.01 µM); in assay [2] it was 1.82 µg/mL (≈ 5.07 µM); at Tubulin it was 5.46 µM.
For `O=C(/C=C/c1ccc(O)c(O)c1)N1CCN(c2cccc(Cl)c2)CC1`, in that order: 1.34 µg/mL (≈ 3.73 µM), 1.29 µg/mL (≈ 3.6 µM), 1.71 µg/mL (≈ 4.77 µM) and 5.28 µM.
